Active and inactive are the calls of the source. No cut-off for these calls is given here.
Columns and labels:
[1] = molecular target: Platelet-derived growth factor receptor beta (Homo sapiens) (UniProt P09619); test: Inhibition of PDGFRbeta at 10 uM
[2] = molecular target: Mitogen-activated protein kinase 14 (Homo sapiens) (UniProt Q16539); test: Inhibition of p38alpha at 10 uM
[3] = molecular target: Epidermal growth factor receptor (Homo sapiens) (UniProt P00533); test: Inhibition of EGFR at 10 uM
[4] = molecular target: Insulin receptor (Homo sapiens) (UniProt P06213); test: Inhibition of IR at 10 uM
[5] = molecular target: Hepatocyte growth factor receptor (Homo sapiens) (UniProt P08581); test: Inhibition of cMET at 10 uM
[6] = Oral bioavailability in rat at 5 mg/kg; assay type: ADME, organism-based; conditions: in vivo
[7] = molecular target: Angiopoietin-1 receptor (Homo sapiens) (UniProt Q02763); test: Inhibition of Tie2 at 10 uM
Chain of Angiopoietin-1 receptor (Homo sapiens) (Q02763 whole entry): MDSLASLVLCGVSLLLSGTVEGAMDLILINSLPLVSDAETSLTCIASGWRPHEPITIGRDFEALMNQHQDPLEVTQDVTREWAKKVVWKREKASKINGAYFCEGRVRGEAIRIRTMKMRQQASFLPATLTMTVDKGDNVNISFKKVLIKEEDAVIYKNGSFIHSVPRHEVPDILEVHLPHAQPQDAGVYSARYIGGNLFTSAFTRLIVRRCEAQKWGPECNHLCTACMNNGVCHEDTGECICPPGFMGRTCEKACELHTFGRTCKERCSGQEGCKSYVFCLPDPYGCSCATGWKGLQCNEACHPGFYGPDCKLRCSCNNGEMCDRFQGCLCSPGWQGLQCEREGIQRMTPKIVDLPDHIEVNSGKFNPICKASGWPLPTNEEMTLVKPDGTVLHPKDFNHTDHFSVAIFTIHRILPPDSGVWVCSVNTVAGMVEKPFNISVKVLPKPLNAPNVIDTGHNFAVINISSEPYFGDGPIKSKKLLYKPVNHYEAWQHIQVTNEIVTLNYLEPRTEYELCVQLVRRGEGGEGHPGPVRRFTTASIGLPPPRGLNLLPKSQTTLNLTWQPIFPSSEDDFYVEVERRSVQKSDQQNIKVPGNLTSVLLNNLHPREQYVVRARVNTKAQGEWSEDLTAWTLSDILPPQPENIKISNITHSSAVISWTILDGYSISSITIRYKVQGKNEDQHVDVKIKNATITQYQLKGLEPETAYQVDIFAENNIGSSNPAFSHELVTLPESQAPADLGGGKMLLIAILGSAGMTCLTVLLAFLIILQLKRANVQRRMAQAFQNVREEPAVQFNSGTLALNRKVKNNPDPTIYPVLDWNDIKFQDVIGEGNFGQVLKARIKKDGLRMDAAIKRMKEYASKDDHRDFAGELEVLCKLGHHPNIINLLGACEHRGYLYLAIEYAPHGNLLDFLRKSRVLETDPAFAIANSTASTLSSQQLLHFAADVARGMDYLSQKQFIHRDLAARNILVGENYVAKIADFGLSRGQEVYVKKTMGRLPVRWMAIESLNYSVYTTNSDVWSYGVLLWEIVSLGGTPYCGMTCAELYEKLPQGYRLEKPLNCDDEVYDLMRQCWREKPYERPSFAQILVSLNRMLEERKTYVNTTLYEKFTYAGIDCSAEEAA

[8] = molecular target: Calcium/calmodulin-dependent protein kinase type 1D (Homo sapiens) (UniProt Q8IU85); test: Inhibition of CAMK1delta at 10 uM
Chain of Calcium/calmodulin-dependent protein kinase type 1D (Homo sapiens) (Q8IU85 whole entry, looked up): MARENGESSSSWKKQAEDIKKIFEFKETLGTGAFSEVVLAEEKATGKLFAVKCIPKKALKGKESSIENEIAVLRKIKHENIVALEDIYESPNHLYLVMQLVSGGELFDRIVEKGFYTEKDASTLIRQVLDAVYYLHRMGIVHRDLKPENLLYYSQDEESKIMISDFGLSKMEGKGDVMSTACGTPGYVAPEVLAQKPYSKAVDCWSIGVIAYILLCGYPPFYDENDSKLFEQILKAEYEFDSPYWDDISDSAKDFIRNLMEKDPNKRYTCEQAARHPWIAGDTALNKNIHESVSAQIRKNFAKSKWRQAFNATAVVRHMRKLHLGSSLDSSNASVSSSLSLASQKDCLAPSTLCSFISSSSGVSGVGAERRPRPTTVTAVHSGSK

[9] = molecular target: Cyclin-dependent kinase 2/cyclin A (Homo sapiens) (UniProt P24941+P20248+P78396); test: Inhibition of CDK2/cyclin A at 10 uM; assay type: protein-complex assay
[10] = Inhibition of cytochrome P450 at 10 uM; assay type: ADME
[11] = Half life in rat liver microsomes; assay type: ADME, Microsome
[12] = molecular target: Tyrosine-protein kinase SYK (Homo sapiens) (UniProt P43405); test: Inhibition of Syk at 10 uM
[13] = Clearance in rat at 1 mg/kg, iv and 5 mg/kg, po; assay type: ADME, organism-based; conditions: in vivo
[14] = molecular target: RAF proto-oncogene serine/threonine-protein kinase (Homo sapiens) (UniProt P04049); test: Inhibition of c-RAF at 10 uM
[15] = molecular target: Proto-oncogene tyrosine-protein kinase Src (Homo sapiens) (UniProt P12931); test: Inhibition of cSRC at 10 uM
Chain of Proto-oncogene tyrosine-protein kinase Src (Homo sapiens) (P12931 2-536 limits assumed): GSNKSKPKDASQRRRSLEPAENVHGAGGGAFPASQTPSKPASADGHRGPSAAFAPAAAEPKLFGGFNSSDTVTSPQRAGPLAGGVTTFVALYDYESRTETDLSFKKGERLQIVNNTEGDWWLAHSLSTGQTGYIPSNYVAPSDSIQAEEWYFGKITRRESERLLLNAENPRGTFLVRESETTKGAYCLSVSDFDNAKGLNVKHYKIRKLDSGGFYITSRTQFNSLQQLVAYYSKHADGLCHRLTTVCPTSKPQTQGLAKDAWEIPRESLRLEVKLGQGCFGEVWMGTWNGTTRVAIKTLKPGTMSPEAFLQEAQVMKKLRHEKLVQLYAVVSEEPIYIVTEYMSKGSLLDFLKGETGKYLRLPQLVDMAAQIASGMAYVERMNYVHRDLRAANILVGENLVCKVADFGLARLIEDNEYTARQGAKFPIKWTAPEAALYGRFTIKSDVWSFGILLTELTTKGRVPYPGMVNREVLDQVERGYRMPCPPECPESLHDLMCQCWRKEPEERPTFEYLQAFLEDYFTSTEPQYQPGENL

[16] = molecular target: RAC-gamma serine/threonine-protein kinase (Homo sapiens) (UniProt Q9Y243); test: Inhibition of AKT3 at 10 uM
Chain of RAC-gamma serine/threonine-protein kinase (Homo sapiens) (Q9Y243 whole entry): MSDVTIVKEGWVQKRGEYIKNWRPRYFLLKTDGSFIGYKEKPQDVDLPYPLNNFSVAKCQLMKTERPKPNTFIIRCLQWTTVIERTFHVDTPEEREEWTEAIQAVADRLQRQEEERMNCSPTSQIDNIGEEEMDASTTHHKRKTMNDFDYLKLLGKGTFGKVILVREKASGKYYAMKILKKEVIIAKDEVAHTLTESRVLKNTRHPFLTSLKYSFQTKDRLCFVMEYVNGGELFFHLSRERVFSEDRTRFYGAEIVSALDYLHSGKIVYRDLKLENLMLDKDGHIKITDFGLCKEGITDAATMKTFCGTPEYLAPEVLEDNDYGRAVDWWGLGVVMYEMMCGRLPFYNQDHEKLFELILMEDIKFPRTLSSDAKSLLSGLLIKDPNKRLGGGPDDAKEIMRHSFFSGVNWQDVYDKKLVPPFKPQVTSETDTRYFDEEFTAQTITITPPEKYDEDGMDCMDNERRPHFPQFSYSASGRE

[17] = molecular target: Serine/threonine-protein kinase PLK3 (Homo sapiens) (UniProt Q9H4B4); test: Inhibition of PLK3 at 10 uM
[18] = Volume of distribution at steady state in rat at 1 mg/kg, iv and 5 mg/kg, po; assay type: ADME, organism-based; conditions: in vivo, read-out: Vdss
A-375 = test: Cytotoxicity against human A375 cells after 72 hrs by MTS assay; conditions: A-375, 72 h
[19] = molecular target: Tyrosine-protein kinase ABL1 (Homo sapiens) (UniProt P00519); test: Inhibition of ABL1 at 10 uM
[20] = molecular target: 3-phosphoinositide-dependent protein kinase 1 (Homo sapiens) (UniProt O15530); test: Inhibition of PDK1 at 10 uM
Chain of 3-phosphoinositide-dependent protein kinase 1 (Homo sapiens) (O15530 whole entry, looked up): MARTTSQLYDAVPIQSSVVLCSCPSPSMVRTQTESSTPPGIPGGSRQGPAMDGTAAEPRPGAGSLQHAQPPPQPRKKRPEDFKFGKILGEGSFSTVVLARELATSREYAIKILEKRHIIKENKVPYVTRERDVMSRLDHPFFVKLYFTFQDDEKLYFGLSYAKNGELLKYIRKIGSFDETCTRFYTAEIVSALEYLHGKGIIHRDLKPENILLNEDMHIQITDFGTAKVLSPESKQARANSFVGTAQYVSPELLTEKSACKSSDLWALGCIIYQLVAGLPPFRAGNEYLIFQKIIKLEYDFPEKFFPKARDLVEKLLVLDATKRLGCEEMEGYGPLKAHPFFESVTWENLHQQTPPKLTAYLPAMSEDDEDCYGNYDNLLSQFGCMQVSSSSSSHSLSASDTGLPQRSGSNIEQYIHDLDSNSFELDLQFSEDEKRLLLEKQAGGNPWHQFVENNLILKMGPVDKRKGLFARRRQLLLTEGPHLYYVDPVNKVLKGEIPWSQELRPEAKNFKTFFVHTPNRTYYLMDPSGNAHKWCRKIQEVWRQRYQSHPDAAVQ

[21] = Half life in human liver microsomes; assay type: ADME, Microsome
[22] = molecular target: Protein kinase C alpha type (Homo sapiens) (UniProt P17252); test: Inhibition of PKCalpha at 10 uM
[23] = molecular target: T1, Tyrosine-protein kinase JAK3 (Homo sapiens) (UniProt P52333); test: Inhibition of JAK3 at 10 uM
T1 sequence (whole entry): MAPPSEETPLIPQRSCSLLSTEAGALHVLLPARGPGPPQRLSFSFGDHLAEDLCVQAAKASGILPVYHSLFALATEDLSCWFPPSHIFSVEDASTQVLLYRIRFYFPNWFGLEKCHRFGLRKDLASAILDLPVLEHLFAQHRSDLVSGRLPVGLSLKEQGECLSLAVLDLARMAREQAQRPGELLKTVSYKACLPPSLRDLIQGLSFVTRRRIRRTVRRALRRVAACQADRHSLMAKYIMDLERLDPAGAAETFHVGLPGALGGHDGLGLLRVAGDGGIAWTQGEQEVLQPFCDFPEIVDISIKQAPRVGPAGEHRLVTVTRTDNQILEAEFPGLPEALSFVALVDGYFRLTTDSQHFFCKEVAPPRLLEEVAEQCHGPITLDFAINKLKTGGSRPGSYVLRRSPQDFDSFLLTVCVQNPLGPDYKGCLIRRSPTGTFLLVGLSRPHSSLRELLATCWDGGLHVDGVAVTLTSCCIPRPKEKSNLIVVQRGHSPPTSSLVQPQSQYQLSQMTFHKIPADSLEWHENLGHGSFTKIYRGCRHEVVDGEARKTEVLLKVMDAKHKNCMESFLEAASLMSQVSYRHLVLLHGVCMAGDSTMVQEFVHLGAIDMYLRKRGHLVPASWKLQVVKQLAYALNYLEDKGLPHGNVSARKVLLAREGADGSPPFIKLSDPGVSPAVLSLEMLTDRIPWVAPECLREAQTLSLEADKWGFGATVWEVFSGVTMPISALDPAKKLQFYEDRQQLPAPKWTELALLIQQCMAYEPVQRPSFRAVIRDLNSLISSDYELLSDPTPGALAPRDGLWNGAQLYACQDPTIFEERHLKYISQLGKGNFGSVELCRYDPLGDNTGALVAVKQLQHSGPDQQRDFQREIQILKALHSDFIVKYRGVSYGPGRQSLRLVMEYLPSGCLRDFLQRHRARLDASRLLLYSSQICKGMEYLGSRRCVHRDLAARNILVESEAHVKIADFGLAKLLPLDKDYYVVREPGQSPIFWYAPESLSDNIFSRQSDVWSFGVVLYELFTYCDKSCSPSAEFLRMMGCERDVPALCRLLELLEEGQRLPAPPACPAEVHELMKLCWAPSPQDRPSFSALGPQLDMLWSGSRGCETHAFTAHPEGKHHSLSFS

COLO 205 = test: Cytotoxicity against human COLO205 cells after 72 hrs by MTS assay; conditions: COLO 205, 72 h
[24] = molecular target: Glycogen synthase kinase-3 beta (Homo sapiens) (UniProt P49841); test: Inhibition of GSK3beta at 10 uM
Chain of Glycogen synthase kinase-3 beta (Homo sapiens) (P49841 whole entry, looked up): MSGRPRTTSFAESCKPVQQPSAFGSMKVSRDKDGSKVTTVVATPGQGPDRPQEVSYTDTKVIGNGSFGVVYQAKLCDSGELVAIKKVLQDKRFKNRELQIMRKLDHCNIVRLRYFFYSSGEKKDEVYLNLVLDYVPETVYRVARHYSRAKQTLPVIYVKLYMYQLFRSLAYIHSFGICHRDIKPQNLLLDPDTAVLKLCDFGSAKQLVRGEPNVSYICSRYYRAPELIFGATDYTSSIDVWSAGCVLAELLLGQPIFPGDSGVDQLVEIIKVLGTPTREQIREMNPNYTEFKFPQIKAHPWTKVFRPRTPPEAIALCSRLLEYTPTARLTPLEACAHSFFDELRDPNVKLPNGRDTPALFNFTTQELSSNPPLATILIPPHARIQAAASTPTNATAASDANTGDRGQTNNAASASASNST

Rattus norvegicus = test: Dose normalized AUC in rat at 1 mg/kg, iv and 5 mg/kg, po; assay type: ADME, organism-based; conditions: in vivo
[25] = molecular target: T2, Dual specificity mitogen-activated protein kinase kinase 1 (Homo sapiens, UniProt Q02750); test: Inhibition of MEK1-mediated ERK1 phosphorylation using IPTTPITTYFFFK-5FAM-COOH as substrate by fluorescent polarization assay
T2 sequence (Q02750 whole entry): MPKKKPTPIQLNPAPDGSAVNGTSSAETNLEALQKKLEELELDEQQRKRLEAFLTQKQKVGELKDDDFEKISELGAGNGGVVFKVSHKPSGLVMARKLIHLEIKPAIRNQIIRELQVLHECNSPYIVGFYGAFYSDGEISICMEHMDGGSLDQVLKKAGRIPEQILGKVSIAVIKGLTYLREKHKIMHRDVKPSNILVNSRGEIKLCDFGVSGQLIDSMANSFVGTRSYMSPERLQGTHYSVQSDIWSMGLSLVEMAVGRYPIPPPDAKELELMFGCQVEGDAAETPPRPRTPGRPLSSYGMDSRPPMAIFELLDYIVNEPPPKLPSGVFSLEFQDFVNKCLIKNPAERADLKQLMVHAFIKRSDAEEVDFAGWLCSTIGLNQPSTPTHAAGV

[26] = molecular target: T2, Dual specificity mitogen-activated protein kinase kinase 1; test: Inhibition of MEK1-mediated Erk1/2 phosphorylation in human HT-29 cells at 30 mg/kg measured after 4 hrs by in vivo pharmacodynamic model; assay type: organism-based; set-up: dose 30 mg/kg
Outline: (§1)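 In vivo pharmacodynamic study: p-ERK1/2 suppression measured 4 h after dosing across a dose response and related to compound plasma concentration.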

HL-60 = test: Antitumor activity against human HL60 cells xenograft model assessed as inhibition of tumor regression at 10 mg/kg, po; assay type: functional, organism-based; set-up: dose 10 mg/kg
Outline: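 HL-60 (NRAS) xenograft; compound given orally once daily at maximum tolerated dose over days 12–25 after tumor implant; tumor response followed versus control, complete regressions counted per group.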

[27] = molecular target: T2, Dual specificity mitogen-activated protein kinase kinase 1; test: Inhibition of MEK1-mediated Erk1/2 phosphorylation in human HT-29 cells at 3 mg/kg plasma concentration measured after 4 hrs by in vivo pharmacodynamic model; assay type: organism-based; set-up: dose 3 mg/kg; outline: as §1

Chain of Mitogen-activated protein kinase 14 (Homo sapiens) (Q16539 whole entry): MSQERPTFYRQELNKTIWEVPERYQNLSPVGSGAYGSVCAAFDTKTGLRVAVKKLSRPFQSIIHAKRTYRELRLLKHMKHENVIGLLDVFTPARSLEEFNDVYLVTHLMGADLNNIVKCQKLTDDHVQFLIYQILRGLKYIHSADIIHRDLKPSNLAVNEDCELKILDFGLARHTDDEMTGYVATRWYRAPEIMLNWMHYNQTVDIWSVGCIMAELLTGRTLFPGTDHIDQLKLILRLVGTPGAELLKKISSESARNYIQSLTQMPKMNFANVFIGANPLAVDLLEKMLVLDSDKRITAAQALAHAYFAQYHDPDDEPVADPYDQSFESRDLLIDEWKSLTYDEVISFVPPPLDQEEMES

inhibition [1] | inhibition [2] | inhibition [3] | inhibition [4] | inhibition [5] | bioavailability [6] | inhibition [7] | inhibition [8] | inhibition [9] | inhibition (INH) [10] | half-life [11] | inhibition [12] | clearance [13] | inhibition [14] | inhibition [15] | inhibition [16] | inhibition [17] | Vd [18] | inhibition [19] | SMILES | EC50 (A-375) | further results
inactive | inactive | inactive | inactive | inactive | 12% | inactive | inactive | inactive | Not Active | 26 min | inactive | 23.7 mL/min/kg | inactive | inactive | inactive | inactive | 1.16 L/kg | inactive | Cn1c(Nc2ccc(I)cc2F)c(C(=O)NOC[C@H](O)CO)c2c1C(=O)CCC2 | 3 nM | inhibition [20]: inactive; half-life [21]: 36 min; inhibition [22]: inactive; inhibition [23]: inactive; EC50 (COLO 205): 2.5 nM; inhibition [24]: inactive; AUC/dose (Rattus norvegicus): 88 ng·h/mL/mg/kg; IC50 [25]: 20 nM
inactive | inactive | inactive | inactive | inactive | 61% | inactive | inactive | inactive | Not Active | 38 min | inactive | 5.9 mL/min/kg | inactive | inactive | inactive | inactive | 0.596 L/kg | inactive | C#Cc1ccc(Nc2c(C(=O)NOCCO)c3c(n2C)C(=O)CCC3)c(F)c1 | 15 nM | inhibition [26]: Active; inhibition [20]: inactive; half-life [21]: 34 min; inhibition [22]: inactive; inhibition [23]: inactive; EC50 (COLO 205): 10 nM; inhibition [24]: inactive; AUC/dose (Rattus norvegicus): 1670 ng·h/mL/mg/kg; IC50 [25]: 32 nM
inactive | inactive | inactive | inactive | inactive | 29% | inactive | inactive | inactive | Not Active | 40 min | inactive | 21.4 mL/min/kg | inactive | inactive | inactive | inactive | 0.971 L/kg | inactive | Cc1c(Nc2ccc(I)cc2F)c(C(=O)NOCCO)c2n(c1=O)CCC2 | 2 nM | inhibition (HL-60): Active; inhibition [20]: inactive; inhibition [27]: Active; half-life [21]: 99 min; inhibition [22]: inactive; inhibition [23]: inactive; EC50 (COLO 205): 1 nM; inhibition [24]: inactive; AUC/dose (Rattus norvegicus): 204 ng·h/mL/mg/kg; IC50 [25]: 38 nM

— ChEMBL document CHEMBL2010712, “Design and synthesis of orally available MEK inhibitors with potent in vivo antitumor efficacy” (Bioorg Med Chem Lett, 2012)
